Test results taken from the M2OR odorant receptor database.
Positions count from the first letter of the chain named.

Legend:
Settings in all cases: stereoisomer not certain
[1] = target: T1, OR5M8 (Homo sapiens) (UniProt Q8NGP6)
T1 sequence (whole entry): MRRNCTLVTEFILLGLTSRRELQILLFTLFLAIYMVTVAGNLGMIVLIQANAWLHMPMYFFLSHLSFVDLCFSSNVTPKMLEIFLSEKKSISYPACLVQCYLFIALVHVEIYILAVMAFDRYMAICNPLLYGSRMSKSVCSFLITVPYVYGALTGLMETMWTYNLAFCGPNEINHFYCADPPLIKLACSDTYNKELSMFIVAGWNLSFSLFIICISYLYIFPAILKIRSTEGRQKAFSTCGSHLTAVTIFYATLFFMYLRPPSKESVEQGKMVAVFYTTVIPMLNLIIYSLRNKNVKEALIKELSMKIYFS
Method in brief: (§1)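 Transient luciferase assays in mammalian cell lines were common, though methods varied by source. The values come from published papers and their supplementary material, with extra details from the original authors when needed. Responsive refers to a measured signal the original authors judged statistically different from baseline, and non-responsive (inactive) to the remainder.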

[2] = target: T2, OR5M9 (Homo sapiens) (UniProt Q8NGP3)
T2 sequence (whole entry): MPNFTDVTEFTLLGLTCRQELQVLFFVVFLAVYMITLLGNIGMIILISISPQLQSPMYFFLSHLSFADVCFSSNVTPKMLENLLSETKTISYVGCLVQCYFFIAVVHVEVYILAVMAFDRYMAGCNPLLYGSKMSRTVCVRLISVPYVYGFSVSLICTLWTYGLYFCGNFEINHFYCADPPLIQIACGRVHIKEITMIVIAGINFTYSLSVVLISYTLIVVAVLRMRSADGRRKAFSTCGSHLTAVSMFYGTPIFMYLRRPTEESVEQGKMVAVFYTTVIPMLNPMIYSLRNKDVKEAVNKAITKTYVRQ
Method in brief: as §1

[3] = system: T3, OR5MA L2F C311H
T3 sequence (whole entry): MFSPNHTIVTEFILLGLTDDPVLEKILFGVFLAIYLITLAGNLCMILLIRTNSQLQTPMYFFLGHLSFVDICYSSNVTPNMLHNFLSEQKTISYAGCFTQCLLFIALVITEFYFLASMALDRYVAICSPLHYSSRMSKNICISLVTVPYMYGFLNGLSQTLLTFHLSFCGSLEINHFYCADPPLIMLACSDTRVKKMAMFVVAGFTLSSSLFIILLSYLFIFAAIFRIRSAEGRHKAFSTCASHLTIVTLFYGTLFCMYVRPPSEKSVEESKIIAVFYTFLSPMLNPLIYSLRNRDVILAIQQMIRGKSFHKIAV
Method in brief: as §1

[4] = system: T4, OR5MA L2F Q54H C311H
T4 sequence (whole entry): T3 sequence (whole entry) with Q54H
Method in brief: as §1

[5] = target: T5, OR5P2 (Homo sapiens) (UniProt Q8WZ92)
T5 sequence (whole entry): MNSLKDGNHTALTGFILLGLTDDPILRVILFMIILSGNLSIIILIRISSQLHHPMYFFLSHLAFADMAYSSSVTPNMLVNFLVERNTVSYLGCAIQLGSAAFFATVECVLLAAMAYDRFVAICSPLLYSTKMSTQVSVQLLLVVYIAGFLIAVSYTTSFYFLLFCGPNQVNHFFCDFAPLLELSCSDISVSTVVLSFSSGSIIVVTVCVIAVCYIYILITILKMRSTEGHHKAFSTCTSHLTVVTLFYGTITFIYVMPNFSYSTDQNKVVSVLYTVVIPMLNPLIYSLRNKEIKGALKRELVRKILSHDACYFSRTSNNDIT
Method in brief: as §1

[6] = target: T6, OR5P3 (Homo sapiens) (UniProt Q8WZ94)
T6 sequence (whole entry): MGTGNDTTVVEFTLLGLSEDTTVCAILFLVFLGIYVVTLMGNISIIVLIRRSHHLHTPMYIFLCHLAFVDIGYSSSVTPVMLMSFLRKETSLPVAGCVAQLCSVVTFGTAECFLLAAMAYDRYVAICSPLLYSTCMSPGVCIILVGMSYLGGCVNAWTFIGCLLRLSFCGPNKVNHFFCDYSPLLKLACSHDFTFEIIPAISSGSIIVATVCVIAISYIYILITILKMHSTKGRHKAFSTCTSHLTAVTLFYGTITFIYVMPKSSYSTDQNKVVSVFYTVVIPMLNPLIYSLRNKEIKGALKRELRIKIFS
Method in brief: as §1

[7] = system: T7, OR5P3 L301R
T7 sequence (whole entry): T6 sequence (whole entry) with L301R
Method in brief: as §1

[8] = system: T8, OR5R1 C122R S128G F184L
T8 sequence (whole entry): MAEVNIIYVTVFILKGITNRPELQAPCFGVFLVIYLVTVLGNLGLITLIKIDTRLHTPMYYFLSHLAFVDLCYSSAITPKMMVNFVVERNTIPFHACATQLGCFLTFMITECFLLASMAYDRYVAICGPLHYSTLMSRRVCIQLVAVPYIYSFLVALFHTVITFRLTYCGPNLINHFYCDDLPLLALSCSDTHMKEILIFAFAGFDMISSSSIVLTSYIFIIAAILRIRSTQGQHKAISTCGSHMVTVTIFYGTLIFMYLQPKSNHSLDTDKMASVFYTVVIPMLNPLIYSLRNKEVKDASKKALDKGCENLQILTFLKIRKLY
Method in brief: as §1

[9] = target: T9, OR5T1 (Homo sapiens) (UniProt Q8NG75)
T9 sequence (whole entry): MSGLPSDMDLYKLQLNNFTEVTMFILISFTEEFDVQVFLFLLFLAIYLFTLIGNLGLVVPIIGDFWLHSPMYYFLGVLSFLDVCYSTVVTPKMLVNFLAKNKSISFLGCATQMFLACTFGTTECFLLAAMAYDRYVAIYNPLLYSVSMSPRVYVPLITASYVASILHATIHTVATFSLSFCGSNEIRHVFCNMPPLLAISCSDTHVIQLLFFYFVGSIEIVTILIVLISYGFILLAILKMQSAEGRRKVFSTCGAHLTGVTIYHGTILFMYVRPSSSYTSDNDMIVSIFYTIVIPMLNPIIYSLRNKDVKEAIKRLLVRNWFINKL
Method in brief: as §1

[10] = target: T10, OR5T2 (Homo sapiens) (UniProt Q8NGG2)
T10 sequence (whole entry): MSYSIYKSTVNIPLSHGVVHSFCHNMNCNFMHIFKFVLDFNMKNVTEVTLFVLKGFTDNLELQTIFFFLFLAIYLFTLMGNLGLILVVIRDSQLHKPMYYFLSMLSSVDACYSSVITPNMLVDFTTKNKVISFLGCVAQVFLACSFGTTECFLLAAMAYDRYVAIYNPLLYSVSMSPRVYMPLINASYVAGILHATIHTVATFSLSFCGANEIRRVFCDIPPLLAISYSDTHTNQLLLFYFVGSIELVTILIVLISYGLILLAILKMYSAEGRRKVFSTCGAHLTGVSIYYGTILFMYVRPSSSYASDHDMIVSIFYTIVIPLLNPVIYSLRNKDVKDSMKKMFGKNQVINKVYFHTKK
Method in brief: as §1

[11] = system: T11, OR5T2 S4G
T11 sequence (whole entry): T10 sequence (whole entry) with S4G
Method in brief: as §1

[12] = target: T12, OR5T3 (Homo sapiens) (UniProt Q8NGG3)
T12 sequence (whole entry): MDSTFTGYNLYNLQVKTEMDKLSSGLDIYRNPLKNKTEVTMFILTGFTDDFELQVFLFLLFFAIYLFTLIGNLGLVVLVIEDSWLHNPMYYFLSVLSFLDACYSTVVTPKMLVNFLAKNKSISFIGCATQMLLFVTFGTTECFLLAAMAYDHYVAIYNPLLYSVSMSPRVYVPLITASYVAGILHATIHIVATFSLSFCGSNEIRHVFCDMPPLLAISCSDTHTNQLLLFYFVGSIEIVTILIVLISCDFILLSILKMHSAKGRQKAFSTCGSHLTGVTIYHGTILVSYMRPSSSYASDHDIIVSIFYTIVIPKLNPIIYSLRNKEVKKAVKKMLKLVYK
Method in brief: as §1

[13] = target: T13, OR5V1 (Homo sapiens) (UniProt Q9UGF6)
T13 sequence (whole entry): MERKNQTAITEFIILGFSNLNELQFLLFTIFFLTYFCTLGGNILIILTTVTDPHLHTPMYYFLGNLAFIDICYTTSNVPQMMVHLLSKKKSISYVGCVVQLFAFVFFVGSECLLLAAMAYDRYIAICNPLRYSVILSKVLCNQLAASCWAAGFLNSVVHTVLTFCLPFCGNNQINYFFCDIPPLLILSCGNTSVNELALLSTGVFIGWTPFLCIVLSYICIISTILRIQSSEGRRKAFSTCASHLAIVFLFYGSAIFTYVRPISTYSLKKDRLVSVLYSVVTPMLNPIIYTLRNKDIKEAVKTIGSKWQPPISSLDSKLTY
Method in brief: as §1

[14] = target: T14, OR5W2 (Homo sapiens) (UniProt Q8NH69)
T14 sequence (whole entry): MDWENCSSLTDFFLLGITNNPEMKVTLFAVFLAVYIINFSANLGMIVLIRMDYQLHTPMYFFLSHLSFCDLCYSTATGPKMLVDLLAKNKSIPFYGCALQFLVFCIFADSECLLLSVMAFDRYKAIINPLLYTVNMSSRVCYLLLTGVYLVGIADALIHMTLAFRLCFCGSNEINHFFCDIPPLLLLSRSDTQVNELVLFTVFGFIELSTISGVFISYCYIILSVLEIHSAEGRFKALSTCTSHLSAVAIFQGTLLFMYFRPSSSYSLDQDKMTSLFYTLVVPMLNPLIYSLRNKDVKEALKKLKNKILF
Method in brief: as §1

[15] = system: T15, OR5W2 R189C
T15 sequence (whole entry): T14 sequence (whole entry) with R189C
Method in brief: as §1

[16] = target: T16, OR6A2 (Homo sapiens) (UniProt O95222)
T16 sequence (whole entry): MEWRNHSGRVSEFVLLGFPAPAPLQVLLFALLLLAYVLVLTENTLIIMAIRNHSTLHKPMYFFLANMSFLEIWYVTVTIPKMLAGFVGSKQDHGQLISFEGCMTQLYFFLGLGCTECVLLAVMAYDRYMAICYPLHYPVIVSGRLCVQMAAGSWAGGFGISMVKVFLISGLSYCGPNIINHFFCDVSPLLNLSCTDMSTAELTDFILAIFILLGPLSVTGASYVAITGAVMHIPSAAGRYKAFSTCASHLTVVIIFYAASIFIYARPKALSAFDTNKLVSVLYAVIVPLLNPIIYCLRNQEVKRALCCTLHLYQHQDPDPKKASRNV
Method in brief: as §1

[17] = system: T17, OR6A2 I50V
T17 sequence (whole entry): T16 sequence (whole entry) with I50V
Method in brief: as §1

[18] = target: T18, OR6B1 (Homo sapiens) (UniProt O95007)
T18 sequence (whole entry): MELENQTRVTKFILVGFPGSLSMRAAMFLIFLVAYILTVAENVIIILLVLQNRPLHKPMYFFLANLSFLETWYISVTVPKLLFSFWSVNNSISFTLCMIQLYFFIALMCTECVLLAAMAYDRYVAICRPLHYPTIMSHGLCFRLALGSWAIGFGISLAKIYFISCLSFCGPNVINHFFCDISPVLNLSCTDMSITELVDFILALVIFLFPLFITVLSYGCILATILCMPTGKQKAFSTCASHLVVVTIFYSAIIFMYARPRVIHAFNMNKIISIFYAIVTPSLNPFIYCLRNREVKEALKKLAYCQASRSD
Method in brief: as §1

[19] = target: T19, OR6B2 (Homo sapiens) (UniProt Q6IFH4)
T19 sequence (whole entry): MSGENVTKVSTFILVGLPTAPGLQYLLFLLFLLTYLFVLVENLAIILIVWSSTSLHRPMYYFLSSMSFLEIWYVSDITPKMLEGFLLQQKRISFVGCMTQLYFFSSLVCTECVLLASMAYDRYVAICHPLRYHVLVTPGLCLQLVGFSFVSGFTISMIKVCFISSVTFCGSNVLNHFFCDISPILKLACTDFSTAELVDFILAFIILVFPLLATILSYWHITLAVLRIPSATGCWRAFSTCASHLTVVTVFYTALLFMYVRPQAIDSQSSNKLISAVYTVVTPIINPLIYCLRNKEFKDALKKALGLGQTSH
Method in brief: as §1

[20] = system: T20, OR6B2 R122C C179R
T20 sequence (whole entry): T19 sequence (whole entry) with R122C, C179R
Method in brief: as §1

Measured: odorant receptor agonist call;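 further: active if original authors judged signal statistically different from baseline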

CCCC(S)CCOC(C)=O (centres undefined)
inactive: all assays above

CCCCCCCCCO
inactive: [6]

CCC1OC(C)=C(O)C1=O (centres undefined)
inactive: all assays above

CC1CCCCCCCCCCCCC(=O)C1 (centres undefined)
not listed: [3] | [4] | [7] | [8] | [11] | [15] | [17] | [20]
inactive: all other assays above

CCCCCCCO
active: [6]

CC(=O)OCc1ccccc1
inactive: [6]

CCCCCCCCCS
inactive: [6]

COc1cc(C(=O)O)ccc1O
inactive: [6]

CCCCC(=O)CC
inactive: [6]

O=C1CCOc2ccccc21
inactive: [6]
